Assay results as given in ChEMBL document CHEMBL1122169, “Inhibition of rat hepatic microsomal aminopyrine N-demethylase activity by benzimidazole derivatives. Quantitative structure-activity relationships” (J Med Chem, 1982).

Experiments:
[1] = target: T1, Cytochrome P450 2B1 (Rattus norvegicus, UniProt P00176); test: Inhibitory potency to aminopyrine N-demethylase activity (P450) in hepatic microsomes from phenobarbitone-induced rats.; type: ADME, Liver; conditions: read-out: pI50 (converted)
T1 sequence (P00176 whole entry): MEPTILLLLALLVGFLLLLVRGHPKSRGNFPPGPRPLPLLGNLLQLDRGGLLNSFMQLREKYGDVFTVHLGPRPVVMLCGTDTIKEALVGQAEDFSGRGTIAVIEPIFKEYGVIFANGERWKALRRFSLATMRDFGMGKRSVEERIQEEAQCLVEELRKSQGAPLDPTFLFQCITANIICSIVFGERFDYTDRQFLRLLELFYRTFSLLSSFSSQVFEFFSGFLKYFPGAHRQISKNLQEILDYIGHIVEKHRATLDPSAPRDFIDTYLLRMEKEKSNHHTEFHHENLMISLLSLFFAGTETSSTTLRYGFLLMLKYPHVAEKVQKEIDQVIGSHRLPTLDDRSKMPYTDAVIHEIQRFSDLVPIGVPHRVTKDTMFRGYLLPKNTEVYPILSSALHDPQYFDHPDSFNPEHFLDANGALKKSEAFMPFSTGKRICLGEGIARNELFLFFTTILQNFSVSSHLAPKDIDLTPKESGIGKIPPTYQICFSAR
How it was run: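 Microsomes (105000g pellet) from livers of male Wistar rats (100–150 g) given phenobarbitone ip on consecutive days. A 3.0 mL mix in 0.1 M K phosphate, pH 7.4, held aminopyrine 1.61 μmol, NADPH-generating system, semicarbazide and 5.6 mg protein, run 15 min. Formaldehyde was read by Nash/Hantzsch. Inhibitor went in DMSO or 0.07 M HCl, with solvent in controls. I50 came from seven concentrations.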

[2] = Partition coefficient (logP); type: physicochemical; conditions: octanol/water

Compound | IC50 [1] | logP [2]
c1ccc(-c2nc3ccccc3[nH]2)cc1 | 55 µM | 2.87
CCCCCc1nc2ccccc2[nH]1 |  | 3.43
Cc1nc2cc(C)c(C)cc2[nH]1 |  | 2.4
CCc1nc2cc(C)c(C)cc2[nH]1 |  | 2.9
Cc1ccc2[nH]cnc2c1 |  | 1.89
CCCCCCCCCCCc1nc2ccccc2[nH]1 |  | 6.43
O=[N+]([O-])c1ccc2[nH]cnc2c1 |  | 1.64
O=[N+]([O-])c1cccc2[nH]cnc12 |  | 2.01
Cc1cccc(OCc2nc3ccccc3[nH]2)c1 | 28.8 µM | 3.14
ClCc1nc2ccccc2[nH]1 |  | 1.15
c1ccc(CCCCc2nc3ccccc3[nH]2)cc1 | 15.1 µM | 4.96
CCCCCCCCCCCCCc1nc2ccccc2[nH]1 | 22.9 µM | 7.43
OC(c1ccccc1)c1nc2ccccc2[nH]1 (stereo not given) |  | 1.47
CCc1nc2ccc(C)cc2[nH]1 |  | 2.44
CCCCCCCc1nc2cc(C)c(C)cc2[nH]1 | 44.7 µM | 5.4
Brc1ccc(OCc2nc3ccccc3[nH]2)c(Br)c1 | 11 µM | 4.52
Brc1cccc(Br)c1OCc1nc2ccccc2[nH]1 | 11 µM | 4.42
CCOc1ccc2[nH]c(C)nc2c1 | 56.2 µM | 1.93
CCCc1nc2cc(C)c(C)cc2[nH]1 |  | 3.4
c1ccc2c(Cc3nc4ccccc4[nH]3)cccc2c1 | 25.1 µM | 4.8
CCCCCc1nc2cc(NC(C)=O)ccc2[nH]1 |  | 2.61

Compound | IC50 [1] | logP [2]
CCCCCCCCc1nc2ccccc2[nH]1 | 28.8 µM | 4.93
CCCCCCCc1nc2cc(C)ccc2[nH]1 | 41.7 µM | 4.94
O=C(c1ccccc1)c1ccc2[nH]cnc2c1 | 20 µM | 2.43
c1ccc(OCCc2nc3ccccc3[nH]2)cc1 | 25.1 µM | 3.16
CC(=O)Nc1ccc2nc(C)[nH]c2c1 |  | 0.61
c1ccc2[nH]c(C3CCCCC3)nc2c1 | 91.2 µM | 3.39
CCCCCCc1nc2ccccc2[nH]1 | 32.4 µM | 3.93
CCCCC(=O)Nc1ccc2nc(C)[nH]c2c1 |  | 2.11
Fc1ccc2[nH]cnc2c1 |  | 2.03
Brc1ccc(OCc2nc3ccccc3[nH]2)cc1 | 21.9 µM | 3.77
Cc1ccc2nc(C)[nH]c2c1 |  | 1.94
c1ccc(CCc2nc3ccccc3[nH]2)cc1 | 38.9 µM | 3.96
Cc1nc2cc(Cl)cc(Cl)c2[nH]1 | 100 µM | 3.31
CCOc1ccc2[nH]cnc2c1 | 67.6 µM | 1.88
CC(=O)Nc1cc(Cl)cc2[nH]c(C)nc12 |  | 1.27
Clc1cc(Cl)c2[nH]cnc2c1 | 53.7 µM | 3.26
Cc1cccc(Cc2nc3ccccc3[nH]2)c1C | 53.7 µM | 5.23
CCc1ccc(OCc2nc3ccccc3[nH]2)cc1 | 67.6 µM | 3.59
O=C(Nc1cc(Cl)cc2nc[nH]c12)c1ccccc1 | 26.9 µM | 2.68
Clc1ccccc1OCc1nc2ccccc2[nH]1 | 26.9 µM | 3.33
CCCCc1nc2ccccc2[nH]1 |  | 2.93

Compound | IC50 [1] | logP [2]
CC(C)Cc1nc2ccccc2[nH]1 |  | 2.91
c1ccc2[nH]c(C3CC3)nc2c1 |  | 2.02
c1ccc(CCCc2nc3ccccc3[nH]2)cc1 | 19.1 µM | 4.46
Cc1nc2c(C)c(C)ccc2[nH]1 |  | 2.36
Cc1nc2cc(NC(=O)c3ccccc3)ccc2[nH]1 |  | 3.19
Clc1cc2nc[nH]c2cc1Cl | 81.3 µM | 3.17
NCc1nc2ccccc2[nH]1 |  | -0.06
Cc1nc2ccccc2[nH]1 |  | 1.43
CCCCCCCc1nc2ccccc2[nH]1 |  | 4.43
CCCc1nc2ccccc2[nH]1 |  | 2.43
CCc1nc2ccccc2[nH]1 |  | 1.93
Cc1nc2c([N+](=O)[O-])cc(Cl)cc2[nH]1 | 100 µM | 3.06
CC(C)(C)c1nc2ccccc2[nH]1 |  | 2.86
c1ccc2c(c1)c1c(c3ccccc32)=NCN=1 | 30.2 µM | 4.06
Cc1nc2ccc([N+](=O)[O-])cc2[nH]1 |  | 1.69
O=[N+]([O-])c1cc(Cl)cc2[nH]cnc12 |  | 3.01
Cc1cc(C)cc(OCc2nc3ccccc3[nH]2)c1 | 25.7 µM | 3.5
CCCCc1nc2cc(C)c(C)cc2[nH]1 | 55 µM | 3.9
Cc1cc(OCc2nc3ccccc3[nH]2)cc(C)c1Cl | 30.2 µM | 4.43
Brc1ccccc1OCc1nc2ccccc2[nH]1 | 12 µM | 3.51
Clc1cccc(OCc2nc3ccccc3[nH]2)c1Cl | 28.2 µM | 4.26

Compound | IC50 [1] | logP [2]
Clc1cccc(Cc2nc3ccccc3[nH]2)c1 | 22.9 µM | 4.44
Cc1ccc(OCc2nc3ccccc3[nH]2)cc1 | 44.7 µM | 3.12
Clc1ccc(OCc2nc3ccccc3[nH]2)cc1 | 25.1 µM | 3.59
Clc1ccc(Cc2nc3ccccc3[nH]2)c(Cl)c1 | 15.1 µM | 5.32
c1ccc2cc(Cc3nc4ccccc4[nH]3)ccc2c1 | 18.2 µM | 4.79
CC(C)c1nc2ccccc2[nH]1 |  | 2.41
c1ccc2c3c(ccc2c1)=NCN=3 | 53.7 µM | 2.72
Cc1ccc(OCc2nc3ccccc3[nH]2)cc1C | 25.7 µM | 3.4
c1ccc(OCc2nc3ccccc3[nH]2)cc1 | 69.2 µM | 2.66
Cc1cccc2[nH]cnc12 |  | 1.86
FC(F)(F)c1nc2ccccc2[nH]1 |  | 2.39
Clc1ccc2[nH]cnc2c1 |  | 2.38
Cc1nc2cc(Cl)c(Cl)cc2[nH]1 | 81.3 µM | 3.22
Cc1nc2cc(Cl)ccc2[nH]1 |  | 2.43
c1ccc(-c2nc3ccccc3[nH]2)nc1 | 64.6 µM | 2.38
c1cncc(-c2nc3ccccc3[nH]2)c1 |  | 1.7
c1ccc(Cc2nc3ccccc3[nH]2)cc1 [BENDAZOL] | 91.2 µM | 3.46
c1ccc2[nH]cnc2c1 [BENZIMIDAZOLE] |  | 1.38
